Test results from ChEMBL document CHEMBL4145488, “Structure-based development of an osteoprotegerin-like glycopeptide that blocks RANKL/RANK interactions and reduces ovariectomy-induced bone loss in mice” (Eur J Med Chem, 2018).
Active and inactive are the calls of the source. The rule behind the calls is not given here. Where a SMILES comes first, the peptide text is derived from it. Bridges are numbered along the chain shown (N, C = ends). Triazole bridges read from a SMILES are 1,4-linked. [ ]: non-standard residue; d: D form. The star is where a group is joined. NH(β-GlcNAc) = CC(=O)N[C@@H]1[C@@H](O)[C@H](O)[C@@H](CO)O[C@H]1N*; Dap(N3) = [N-]=[N+]=NC[C@H](N)C(=O)O; Sec = N[C@@H](C[SeH])C(=O)O; Pra = C#CC[C@H](N)C(=O)O

What was measured:
BMMC [1] = test: Inhibition of RANKL/mCSF-induced osteoclast differentiation in C57BL/6 mouse BMMC assessed as reduction in TRAP-positive multinucleated cells at 30 uM by microscopic method relative to control; type: functional; details: C57BL/6, BMMC
BMMC [2] = test: Cytotoxicity against C57BL/6 mouse BMMC up to 100 uM after 48 hrs by CCK8 assay; type: cell-based
How it was run: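 BMMCs seeded at 1×10^5/mL and grown 24 h, then exposed to peptide at 0, 12.5, 25.0, 50.0 or 100.0 µM for 48 h. CCK-8 solution added for 2 h and absorbance read at 450 nm.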

[3] = molecular target: T1, Tumor necrosis factor ligand superfamily member 11 (Homo sapiens, UniProt O14788); test: (§1) Binding affinity to recombinant human sRANKL expressed in Escherichia coli by SPR assay
T1 sequence (O14788 whole entry): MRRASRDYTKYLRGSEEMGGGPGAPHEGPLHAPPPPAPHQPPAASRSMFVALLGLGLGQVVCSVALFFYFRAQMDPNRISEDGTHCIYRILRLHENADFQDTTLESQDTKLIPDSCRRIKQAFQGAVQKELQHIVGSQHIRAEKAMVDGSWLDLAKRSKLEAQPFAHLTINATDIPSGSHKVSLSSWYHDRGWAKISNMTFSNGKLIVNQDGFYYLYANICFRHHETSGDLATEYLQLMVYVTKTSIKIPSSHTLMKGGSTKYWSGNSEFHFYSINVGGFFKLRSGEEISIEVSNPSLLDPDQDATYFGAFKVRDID
How it was run: (§2)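 SPR at 25 °C with recombinant sRANKL immobilized on a CM5 dextran chip at about 3500 RU. Surfaces regenerated between cycles with Gly-HCl at pH 2.5. kon, koff and Kd taken from kinetic fitting of the sensorgrams.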

[4] = molecular target: T2, Tumor necrosis factor ligand superfamily member 11 (Homo sapiens) (UniProt O14788); test: Binding affinity to recombinant human sRANKL expressed in Escherichia coli assessed as association constant by SPR assay; how it was run: as §2
T2 sequence (whole entry): T1 sequence (O14788 whole entry)

[5] = molecular target: T2, Tumor necrosis factor ligand superfamily member 11 (Homo sapiens); test: Binding affinity to recombinant human sRANKL expressed in Escherichia coli assessed as dissociation constant by SPR assay; how it was run: as §2
[6] = Drug metabolism assessed as alpha-chymotrypsin (unknown origin)-mediated compound degradation by measuring parent compound remaining after 8 hrs by HPLC analysis; type: ADME; details: human, read-out: Stability
How it was run: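 Peptide exposed to α-chymotrypsin; percent residual peptide tracked by HPLC. Mean ± SEM of duplicate independent experiments.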

BMMC [7] = test: Inhibition of RANKL/mCSF-induced osteoclast differentiation in C57BL/6 mouse BMMC assessed as reduction in TRAP-positive multinucleated cells by microscopic method; type: functional, cell-based; details: for IC50: C57BL/6, BMMC
[8] = molecular target: T2, Tumor necrosis factor ligand superfamily member 11 (Homo sapiens); test: as §1; how it was run: as §2
[9] = molecular target: Tumor necrosis factor ligand superfamily member 11/11A (Mus musculus) (UniProt O35235+O35305); test: Inhibition of RANKL/RANK protein-protein interaction in mouse RAW264.7 cells assessed as reduction in RANKL-stimulated NF-kB signaling pathway activation by measuring decrease in IkBalpha phosphorylation after 2 hrs by immunoblot assay; type: cell-based
How it was run: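 RAW264.7 cells (1×10^5/well) cultured 12 h, pretreated with or without peptide for 2 h, then stimulated with 300 ng/mL sRANKL for the indicated periods. Lysates (20 µg) run on SDS-PAGE and blotted for phospho-IκBα, IκBα and ERK2; ECL detection.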

Mus musculus [10] = test: Inhibition of ovariectomy-induced trabecular bone loss in C57BL/6 mouse distal femur bone at 20 mg/kg/day, ip after 6 weeks by H and E staining based microscopic method; type: functional, organism-based
How it was run: (§3)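 Female C57BL/6 mice, 6 weeks old, ovariectomized, six per group; 20.0 mg/kg i.p. daily in saline, or saline, for 6 weeks. Femurs fixed in 4 % paraformaldehyde for 4 days and decalcified in 10% EDTA for 2 weeks. 4 µm paraffin sections of the metaphysis stained with H&E (trabecular area) or TRAP (osteoclasts counted).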

Mus musculus [11] = test: Inhibition of ovariectomy-induced trabecular bone loss in C57BL/6 mouse assessed as reduction in TRAP-positive multinucleated cells in distal femur bone at 20 mg/kg/day, ip after 6 weeks by microscopic method; type: functional, organism-based; how it was run: as §3
Mus musculus [12] = test: Inhibition of ovariectomy-induced trabecular bone loss in C57BL/6 mouse distal femur bone assessed as increase in bone volume expressed per unit total volume at 20 mg/kg/day, ip after 6 weeks by micro-CT analysis; type: functional, organism-based
How it was run: (§4)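 Female C57BL/6 mice, 6 weeks old, ovariectomized, six per group; 20.0 mg/kg i.p. daily in saline, or saline vehicle, for 6 weeks. Femurs then scanned by micro-CT for BMD, Tb.N and BS/TV, with 2D/3D reconstruction.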

Mus musculus [13] = test: Inhibition of ovariectomy-induced trabecular bone loss in C57BL/6 mouse distal femur bone assessed as increase in bone surface area expressed per unit total volume at 20 mg/kg/day, ip after 6 weeks by micro-CT analysis; type: functional, organism-based; how it was run: as §4
Mus musculus [14] = test: Inhibition of ovariectomy-induced trabecular bone loss in C57BL/6 mouse distal femur bone assessed as increase in trabecular number at 20 mg/kg/day, ip after 6 weeks by micro-CT analysis; type: functional, organism-based; how it was run: as §4
Mus musculus [15] = test: Inhibition of ovariectomy-induced trabecular bone loss in C57BL/6 mouse distal femur bone assessed as increase in bone mineral density at 20 mg/kg/day, ip after 6 weeks by micro-CT analysis; type: functional, organism-based; how it was run: as §4
Mus musculus [16] = test: Inhibition of osteoclastogenesis in ovariectomized C57BL/6 mouse assessed as decrease in serum IL-6 level at 20 mg/kg/day, ip after 6 weeks by ELISA; type: functional, organism-based
How it was run: (§5)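 Female C57BL/6 mice, 6 weeks old, ovariectomized; six per group (sham, OVX with saline, OVX with peptide). Peptide given at 20.0 mg/kg i.p. daily in saline for 6 weeks. Blood centrifuged and serum stored at -80 °C; IL-6, TRAcp5B, CTX-1 and TNF-α measured by ELISA kits.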

Mus musculus [17] = test: Inhibition of osteoclastogenesis in ovariectomized C57BL/6 mouse assessed as decrease in serum TNFalpha level at 20 mg/kg/day, ip after 6 weeks by ELISA; type: functional, organism-based; how it was run: as §5
Mus musculus [18] = test: Inhibition of osteoclastogenesis in ovariectomized C57BL/6 mouse assessed as decrease in serum CTX-1 level at 20 mg/kg/day, ip after 6 weeks by ELISA; type: functional, organism-based; how it was run: as §5
Mus musculus [19] = test: Inhibition of osteoclastogenesis in ovariectomized C57BL/6 mouse assessed as decrease in serum TRAcp5B level at 20 mg/kg/day, ip after 6 weeks by ELISA; type: functional, organism-based; how it was run: as §5

Tumor necrosis factor ligand superfamily member 11/11A (Mus musculus), sequence (O35235 139-316 limits assumed): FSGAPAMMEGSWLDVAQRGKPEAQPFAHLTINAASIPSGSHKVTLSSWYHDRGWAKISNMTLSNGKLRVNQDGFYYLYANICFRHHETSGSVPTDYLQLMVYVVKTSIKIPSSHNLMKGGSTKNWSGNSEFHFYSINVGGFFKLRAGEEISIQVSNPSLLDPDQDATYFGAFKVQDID
Tumor necrosis factor ligand superfamily member 11/11A (Mus musculus), sequence (O35305 31-625 partner limits assumed): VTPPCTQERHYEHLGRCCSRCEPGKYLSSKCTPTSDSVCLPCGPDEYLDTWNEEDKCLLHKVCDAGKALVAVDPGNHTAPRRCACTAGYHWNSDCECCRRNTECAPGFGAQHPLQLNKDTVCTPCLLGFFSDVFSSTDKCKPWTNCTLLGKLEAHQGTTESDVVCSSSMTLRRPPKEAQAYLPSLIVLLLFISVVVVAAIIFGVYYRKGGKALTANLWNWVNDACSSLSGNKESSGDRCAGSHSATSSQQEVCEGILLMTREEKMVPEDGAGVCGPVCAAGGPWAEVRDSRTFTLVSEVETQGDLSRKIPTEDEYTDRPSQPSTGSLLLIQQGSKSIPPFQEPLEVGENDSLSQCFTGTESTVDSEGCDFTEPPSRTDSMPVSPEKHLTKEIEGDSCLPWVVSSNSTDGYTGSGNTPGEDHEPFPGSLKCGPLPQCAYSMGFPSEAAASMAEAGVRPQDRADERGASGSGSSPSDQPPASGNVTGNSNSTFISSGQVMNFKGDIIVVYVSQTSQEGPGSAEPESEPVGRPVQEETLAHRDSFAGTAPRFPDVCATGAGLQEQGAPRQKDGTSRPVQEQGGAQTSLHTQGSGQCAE

Row | Compound | inhibition at 30 µM (BMMC [1]) [%] | Activity (BMMC [2]) | Kd [3] [µM] | Kapp [4] [M⁻¹ s⁻¹] | Kapp [5] [s⁻¹] | remaining at 8 h [6] [%] | inhibition (BMMC [7]) | IC50 (BMMC [7]) [µM] | Activity [8] | inhibition [9] | inhibition (Mus musculus [10]) | inhibition (Mus musculus [11]) | inhibition (Mus musculus [12]) | inhibition (Mus musculus [13]) | inhibition (Mus musculus [14]) | inhibition (Mus musculus [15]) | inhibition (Mus musculus [16]) | inhibition (Mus musculus [17]) | inhibition (Mus musculus [18]) | inhibition (Mus musculus [19])
1 | CC[C@H](C)[C@@H]1NC(=O)[C@H](CCC(=O)O)NC(=O)[C@H](CC(C)C)NC(=O)[C@H](Cc2ccc(O)cc2)NC(=O)[C@H](CCCNC(=N)N)NC(=O)CNC(=O)[C@H](CCC(=O)O)NC(=O)[C@H](CCCCN)NC(=O)[C@@H](NC(C)=O)CSSC[C@@H](C(=O)N[C@@H](CC(C)C)C(N)=O)NC(=O)[C@H](Cc2ccccc2)NC(=O)[C@H](CCC(=O)O)NC1=O (Ac-CKEGRYLEIEFCL-NH2; disulfide 1-12) | 24.4 | Non-Toxic | 30.9 | 212 | 0.0065 | 38.5 | – | – | – | – | – | – | – | – | – | – | – | – | – | –
2 | CC[C@H](C)[C@@H]1NC(=O)[C@H](CCC(=O)O)NC(=O)[C@H](CC(C)C)NC(=O)[C@H](Cc2ccc(O)cc2)NC(=O)[C@H](CCCNC(=N)N)NC(=O)CNC(=O)[C@H](CCC(=O)O)NC(=O)[C@H](CCCCN)NC(=O)[C@@H](NC(C)=O)C[Se][Se]C[C@@H](C(=O)N[C@@H](CC(C)C)C(N)=O)NC(=O)[C@H](Cc2ccccc2)NC(=O)[C@H](CCC(=O)O)NC1=O (Ac-[Sec]KEGRYLEIEF[Sec]L-NH2; diselenide 1-12) | 40.6 | Non-Toxic | – | – | – | – | – | – | – | – | – | – | – | – | – | – | – | – | – | –
3 | CC[C@H](C)[C@@H]1NC(=O)[C@H](CCC(=O)O)NC(=O)[C@H](CC(C)C)NC(=O)[C@H](Cc2ccc(O)cc2)NC(=O)[C@H](CCCNC(=N)N)NC(=O)CNC(=O)[C@H](CCC(=O)O)NC(=O)[C@H](CCCCN)NC(=O)[C@@H](NC(=O)[C@H](CC(=O)N[C@@H]2O[C@H](CO)[C@@H](O)[C@H](O)[C@H]2NC(C)=O)NC(C)=O)CSSC[C@@H](C(=O)N[C@@H](CC(C)C)C(N)=O)NC(=O)[C@H](Cc2ccccc2)NC(=O)[C@H](CCC(=O)O)NC1=O (Ac-D(NH(β-GlcNAc))CKEGRYLEIEFCL-NH2; disulfide 2-13) | 58.2 | Non-Toxic | 4.54 | 609 | 0.0027 | > 60.7 | Dose-dependent effect | 28.5 | Dose-dependent effect | Active | Active | Active | Active | Active | Active | Active | Active | Active | Active | Active
4 | CC[C@H](C)[C@@H]1NC(=O)[C@H](CCC(=O)O)NC(=O)[C@H](CC(C)C)NC(=O)[C@H](Cc2ccc(O)cc2)NC(=O)[C@H](CCCNC(=N)N)NC(=O)CNC(=O)[C@H](CCC(=O)O)NC(=O)[C@H](CCCCN)NC(=O)[C@@H](NC(C)=O)Cc2cn(nn2)C[C@@H](C(=O)N[C@@H](CC(C)C)C(N)=O)NC(=O)[C@H](Cc2ccccc2)NC(=O)[C@H](CCC(=O)O)NC1=O (Ac-[Pra]KEGRYLEIEF[Dap(N3)]L-NH2; triazole 1-12) | 42.1 | Non-Toxic | – | – | – | – | – | – | – | – | – | – | – | – | – | – | – | – | – | –
5 | CC[C@H](C)[C@H](NC(=O)[C@H](CC(C)C)NC(=O)[C@H](Cc1ccc(O)cc1)NC(=O)[C@@H]1CSSC[C@H](NC(=O)[C@@H](N)Cc2ccc(O)cc2)C(=O)N[C@@H](CCC(=O)O)C(=O)N[C@@H]([C@@H](C)CC)C(=O)N[C@@H](CCC(=O)O)C(=O)N[C@@H](Cc2ccccc2)C(=O)N1)C(=O)N[C@@H](CCCNC(=N)N)C(=O)O (H-YCEIEFCYLIR-OH; disulfide 2-7) | 55.6 | – | 2.75 | 496 | 0.0013 | – | – | 25.3 | – | – | – | – | – | – | – | – | – | – | – | –
